# What was measured:
# Mus musculus [1] = test: Anticonvulsant activity in ip dosed CF1 albino mouse assessed as minimum effective dose after 0.5 hrs by MES screen test; format: functional
# How it was run: (§1)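 Mice given test compounds i.p. at 30, 100 and 300 mg/kg (one to four mice per dose), suspended in 1% Tween 80 or 0.5% methylcellulose–water. Maximal electroshock seizure test, read at 0.5 and 4 h after dosing. Value is the lowest dose protecting half or more of the mice.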
# Rattus norvegicus [2] = test: Hepatotoxicity in Sprague-Dawley rat assessed as total protein level per 100 ml of blood at 30 mg/kg, po after 15 days; format: toxicity, organism-based; set-up: dose 30 mg/kg, route oral; conditions: in vivo, 360 h
# How it was run: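 Rats given 30 mg/kg/day p.o. in methylcellulose for two weeks, then anesthetized with ether. Blood was collected from the liver. SGOT, SGPT, alkaline phosphatase, total protein and albumin were measured by reported methods.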
# Mus musculus [3] = test: Anticonvulsant activity in ip dosed CF1 albino mouse assessed as minimum effective dose after 4 hrs by scPTZ test; format: functional
# How it was run: (§2)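 Mice dosed i.p. at 30, 100 and 300 mg/kg in 1% Tween 80 or 0.5% methylcellulose–water, then challenged 0.5 and 4 h later. PTZ in 0.9% NaCl was injected s.c. at the posterior midline. Mice were watched for 30 min. Protection meant no clonic spasm lasting at least 5 s. Value is the minimum dose active in half or more of the mice.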
# Mus musculus [4] = organism: Mus musculus; test: Neurotoxicity in CF1 albino mouse after 4 hrs by rotarod test; format: toxicity, organism-based; conditions: in vivo
# Mus musculus [5] = organism: Mus musculus; test: Neurotoxicity in CF1 albino mouse after 0.5 hrs by rotarod test; format: toxicity, organism-based; conditions: in vivo
# Rattus norvegicus [6] = organism: Rattus norvegicus; test: Hepatotoxicity in Sprague-Dawley rat assessed as presence of normal hepatic parenchyma with portal triad and central vein by histopathological study; format: toxicity, organism-based; conditions: in vivo
# How it was run: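 Rats were dosed chronically and sacrificed under light ether anesthesia 24 h after the last dose. Livers were removed, washed in normal saline and embedded in paraffin. Sections 5–6 thick were cut, stained with haematoxylin and eosin, and examined microscopically.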
# Rattus norvegicus [7] = test: Antidepressant activity in Wistar rat assessed as mean average immobility time during 5 mins of test period at 30 mg/kg, po after 30 mins by forced-swimming test; format: functional
# Mus musculus [8] = test: Anticonvulsant activity in ip dosed CF1 albino mouse assessed as minimum effective dose after 4 hrs by MES screen test; format: functional; how it was run: as §1
# Mus musculus [9] = test: Anticonvulsant activity in ip dosed CF1 albino mouse assessed as minimum effective dose after 0.5 hrs by scPTZ test; format: functional; how it was run: as §2
SMILES,Activity (Mus musculus [1]) [mg/kg],Activity (Rattus norvegicus [2]) [g],Activity (Mus musculus [3]) [mg/kg],Activity (Mus musculus [4]),Activity (Mus musculus [5]),Activity (Rattus norvegicus [6]),Activity (Rattus norvegicus [7]) [s],Activity (Mus musculus [8]) [mg/kg],Activity (Mus musculus [9]) [mg/kg]
O=C(NC(=S)Nc1nc2ccc(F)cc2s1)c1ccccc1,30,1.8,100,Not Active,Not Active,Non-toxic,24,30,30
COc1ccc(C(=O)NC(=S)Nc2nc3ccc(Cl)cc3s2)cc1,30,1.79,100,Not Active,Not Active,Non-toxic,34.2,30,30
O=C(NC(=S)Nc1nc2ccc(Cl)cc2s1)c1ccccc1,300,,300,,,Non-toxic,29,300,100
Cc1ccc2nc(NC(=S)NC(=O)c3ccccc3)sc2c1,300,,300,,,Non-toxic,29,300,300
O=C(NC(=S)Nc1nc2ccc(Br)cc2s1)c1ccccc1Cl,300,,300,,,Non-toxic,22.6,300,300
COc1ccc(C(=O)NC(=S)Nc2nc3ccc([N+](=O)[O-])cc3s2)cc1,,,,,,Non-toxic,27.8,,
COc1ccc(C(=O)NC(=S)Nc2nc3ccc(C)cc3s2)cc1,300,,,,,Non-toxic,10.2,300,
O=C(NC(=S)Nc1nc2ccc(F)cc2s1)c1ccccc1Cl,30,1.83,300,Not Active,Not Active,Non-toxic,25,100,100
O=C(NC(=S)Nc1nc2ccc(F)cc2s1)c1ccc(Cl)cc1,100,,,,,Non-toxic,24.6,300,
Cc1ccc2nc(NC(=S)NC(=O)c3ccccc3Cl)sc2c1,30,1.71,30,Not Active,Not Active,Non-toxic,40.4,30,30
O=C(NC(=S)Nc1nc2ccc(Cl)cc2s1)c1ccc(Cl)cc1,30,1.9,300,Not Active,Not Active,Non-toxic,20.2,100,100
Cc1ccc2nc(NC(=S)NC(=O)c3ccc(Cl)cc3)sc2c1,30,1.88,100,Not Active,Not Active,Non-toxic,30,100,100
COc1ccc(C(=O)NC(=S)Nc2nc3ccc(OC)cc3s2)cc1,300,,300,,,Non-toxic,16.8,300,300
O=C(NC(=S)Nc1nc2ccc(Cl)cc2s1)c1ccccc1Cl,300,,300,,,Non-toxic,32.6,300,300
COc1ccc2nc(NC(=S)NC(=O)c3ccccc3)sc2c1,100,,300,,,Non-toxic,19.8,100,300
O=C(NC(=S)Nc1nc2ccc(Br)cc2s1)c1ccc(Cl)cc1,100,,300,,,Non-toxic,38,100,300
COc1ccc(C(=O)NC(=S)Nc2nc3ccc(F)cc3s2)cc1,,,,,,Non-toxic,31.2,,
COc1ccc2nc(NC(=S)NC(=O)c3ccccc3Cl)sc2c1,30,1.98,100,Not Active,Not Active,Non-toxic,42.6,100,100
COc1ccc2nc(NC(=S)NC(=O)c3ccc(Cl)cc3)sc2c1,300,,300,,,Non-toxic,43,300,300
O=C(NC(=S)Nc1nc2ccc([N+](=O)[O-])cc2s1)c1ccccc1,300,,300,,,Non-toxic,14.8,300,300
NC(=O)N1c2ccccc2C=Cc2ccccc21 [CARBAMAZEPINE],30,,100,Not Active,Not Active,Non-toxic,,100,100
CNCCC(Oc1ccc(C(F)(F)F)cc1)c1ccccc1 (stereo not drawn) [FLUOXETINE],29.6,,,,,,,14.2,
O=C1NC(=O)C(c2ccccc2)(c2ccccc2)N1 [PHENYTOIN],30,,,Not Active,Not Active,Non-toxic,,30,

# Source: ChEMBL document CHEMBL1141656, “N-{[(6-substituted-1,3-benzothiazole-2-yl)amino]carbonothioyl}-2/4-substituted benzamides: synthesis and pharmacological evaluation” (Eur J Med Chem, 2008)
